Data published in ChEMBL document CHEMBL1142277, “Toward a structure-based model of salvinorin A recognition of the kappa-opioid receptor” (J Med Chem, 2008).
pKi: −log10 of the molar value.

Columns and labels:
Assay type in all cases: cell-based
[1] = Displacement of [3H]diprenorphine from chimeric rat kappa opioid receptor (1-141)/mu opioid receptor (151-233)/kappa opioid receptor (228-380) expressed in HEK293 cells
Procedure, shortened: (§1)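 Whole-cell binding: HEK-293 cells transiently transfected (calcium phosphate, 10–20 µg pcDNA) with wild-type, point-mutant or chimeric receptor, harvested 48–72 h later, washed and resuspended in 25 mM HEPES pH 7.4. Incubated with [3H]-diprenorphine, room temperature, 90 min. Separation by filtration on PEI-presoaked GF/C filters, scintillation counting. Nonspecific binding with 100 µM naloxone, norBNI or salvinorin A. Triplicates, nonlinear regression.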

[2] = Displacement of [3H]diprenorphine from chimeric rat mu opioid receptor (1-150)/kappa opioid receptor (142-227)/mu opioid receptor (234-398) expressed in HEK293 cells; procedure, shortened: as §1
Mu-type opioid receptor [3] = biological target: Mu-type opioid receptor (Rattus norvegicus, UniProt P33535, W318A); assay: Displacement of [3H]diprenorphine from rat mu opioid receptor W318A mutant expressed in HEK293 cells; procedure, shortened: as §1
[4] = biological target: Kappa-type opioid receptor (Rattus norvegicus, UniProt P34975, Y313A); assay: Displacement of [3H]diprenorphine from rat kappa opioid receptor Y313A mutant expressed in HEK293 cells; procedure, shortened: as §1
[5] = Displacement of [3H]diprenorphine from chimeric rat kappa opioid receptor (1-141)/mu opioid receptor (151-398) expressed in HEK293 cells; procedure, shortened: as §1
[6] = Displacement of [3H]diprenorphine from chimeric rat kappa opioid receptor (1-141)/mouse delta opioid receptor (132-372) expressed in HEK293 cells; procedure, shortened: as §1
Mu-type opioid receptor [7] = biological target: Mu-type opioid receptor (Rattus norvegicus, UniProt P33535); assay: Displacement of [3H]diprenorphine from rat mu opioid receptor expressed in HEK293 cells; procedure, shortened: as §1
[8] = Displacement of [3H]diprenorphine from chimeric rat mu opioid receptor (1-233)/kappa opioid receptor (228-380) expressed in HEK293 cells; procedure, shortened: as §1
[9] = Displacement of [3H]diprenorphine from chimeric rat mu opioid receptor (1-150)/kappa opioid receptor (142-380) expressed in HEK293 cells; procedure, shortened: as §1
[10] = Displacement of [3H]diprenorphine from chimeric rat kappa opioid receptor (1-227)/mouse delta opioid receptor (215-372) expressed in HEK293 cells; procedure, shortened: as §1
[11] = Displacement of [3H]diprenorphine from chimeric rat kappa opioid receptor (1-227)/mu opioid receptor (234-398) expressed in HEK293 cells; procedure, shortened: as §1
[12] = biological target: Kappa-type opioid receptor (Rattus norvegicus, UniProt P34975); assay: Displacement of [3H]diprenorphine from rat kappa opioid receptor expressed in HEK293 cells; procedure, shortened: as §1
Chain of Kappa-type opioid receptor (Rattus norvegicus, UniProt P34975) (P34975 whole entry): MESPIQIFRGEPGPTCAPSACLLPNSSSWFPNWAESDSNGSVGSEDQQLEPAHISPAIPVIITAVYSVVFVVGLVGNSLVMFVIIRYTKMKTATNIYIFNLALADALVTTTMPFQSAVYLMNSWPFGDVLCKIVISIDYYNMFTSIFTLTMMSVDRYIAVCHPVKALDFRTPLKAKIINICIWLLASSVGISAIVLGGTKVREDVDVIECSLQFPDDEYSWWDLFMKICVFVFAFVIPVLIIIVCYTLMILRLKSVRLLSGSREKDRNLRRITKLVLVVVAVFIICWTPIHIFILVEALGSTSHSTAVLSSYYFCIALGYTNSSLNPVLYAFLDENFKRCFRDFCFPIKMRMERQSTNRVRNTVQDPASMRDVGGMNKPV

Chain of Mu-type opioid receptor (Rattus norvegicus, UniProt P33535) (P33535 whole entry): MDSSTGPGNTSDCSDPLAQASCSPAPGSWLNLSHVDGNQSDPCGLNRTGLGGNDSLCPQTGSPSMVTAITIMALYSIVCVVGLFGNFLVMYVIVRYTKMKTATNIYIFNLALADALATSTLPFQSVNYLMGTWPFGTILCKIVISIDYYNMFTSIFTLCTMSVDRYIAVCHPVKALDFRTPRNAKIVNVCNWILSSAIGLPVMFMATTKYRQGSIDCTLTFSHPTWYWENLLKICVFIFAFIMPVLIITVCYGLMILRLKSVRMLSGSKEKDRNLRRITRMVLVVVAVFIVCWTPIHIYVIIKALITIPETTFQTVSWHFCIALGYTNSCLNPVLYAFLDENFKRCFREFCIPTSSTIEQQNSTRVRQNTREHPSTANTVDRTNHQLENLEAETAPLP
Chain of Mu-type opioid receptor (Rattus norvegicus, UniProt P33535, W318A) (P33535 whole entry W318A): as the sequence (P33535 whole entry) above, with W318A counted along it
Chain of Kappa-type opioid receptor (Rattus norvegicus, UniProt P34975, Y313A) (P34975 whole entry Y313A): as the sequence (P34975 whole entry) above, with Y313A counted along it

SMILES | pKi [1] | pKi [2] | pKi (Mu-type opioid receptor [3]) | pKi [4] | pKi [5] | pKi [6] | pKi (Mu-type opioid receptor [7]) | pKi [8] | pKi [9] | pKi [10] | pKi [11] | pKi [12]
COC(=O)[C@@H]1C[C@H](OC(C)=O)C(=O)[C@H]2[C@@]1(C)CC[C@H]1C(=O)O[C@H](c3ccoc3)C[C@]21C [SALVINORIN A] | 6.28 | 6.34 |  |  |  |  |  |  |  |  |  | 
COC(=O)[C@@H]1C[C@H](C(=O)c2ccccc2)C(=O)[C@H]2[C@@]1(C)CC[C@H]1C(=O)O[C@H](c3ccoc3)C[C@]21C | 5.08 | 6.21 | 6.37 | 5.41 | 5.79 | < 5.00 | 6.61 | 5.64 | 5.39 | 6.35 | 5.03 | 5.86
